Here are results for 11 compounds from article PMC4873341 (Molecular cancer therapeutics, 2016).

For series [1], the system named is Hh pathway. The class given is cell-based. To be noted: for Induction of Hh pathway activation by sterol alone: Shh-Light2 cells, absence of SHHN conditioned medium; for Hh pathway inhibition by single drug at subtherapeutic dose: posaconazole 1 μM, KAAD-cyclopamine 10 nM, vismodegib 20 nM, SHHN CM.
The test system of series [2] is ASZ and BSZ basal cell carcinoma cells. Description: Quantitative PCR of Gli1 transcript in ASZ and BSZ basal cell carcinoma cells. The class given is cell-based, murine. To be noted: posaconazole 1 μM; KAAD-cyclopamine 40 nM; GDC-0449 40 nM; 2 days.
In series [3] the target is SMO (Mus musculus, UniProt P56726). Description: Fluorescent BODIPY-cyclopamine competition assay. The class given is binding. Conditions: BODIPY-cyclopamine 5 nM.
Sequence of SMO (P56726 33-793): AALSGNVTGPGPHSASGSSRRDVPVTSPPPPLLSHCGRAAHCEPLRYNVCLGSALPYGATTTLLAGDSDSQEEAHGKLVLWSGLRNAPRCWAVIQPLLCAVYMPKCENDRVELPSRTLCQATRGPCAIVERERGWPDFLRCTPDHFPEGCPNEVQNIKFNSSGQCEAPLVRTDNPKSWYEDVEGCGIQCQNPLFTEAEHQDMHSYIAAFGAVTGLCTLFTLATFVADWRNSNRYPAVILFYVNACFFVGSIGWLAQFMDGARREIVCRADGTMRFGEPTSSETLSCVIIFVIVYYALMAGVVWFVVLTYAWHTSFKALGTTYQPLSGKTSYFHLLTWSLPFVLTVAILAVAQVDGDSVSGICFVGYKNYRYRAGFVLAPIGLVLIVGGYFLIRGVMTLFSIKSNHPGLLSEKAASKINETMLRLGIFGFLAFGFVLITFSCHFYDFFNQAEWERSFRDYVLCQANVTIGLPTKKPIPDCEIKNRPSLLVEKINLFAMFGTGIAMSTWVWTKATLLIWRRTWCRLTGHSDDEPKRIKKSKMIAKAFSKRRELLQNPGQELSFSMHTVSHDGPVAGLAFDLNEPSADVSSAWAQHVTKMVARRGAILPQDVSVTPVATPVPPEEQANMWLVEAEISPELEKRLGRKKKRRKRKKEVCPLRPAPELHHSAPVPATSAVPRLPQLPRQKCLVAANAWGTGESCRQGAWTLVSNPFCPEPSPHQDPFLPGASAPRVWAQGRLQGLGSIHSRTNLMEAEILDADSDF
In series [4] the test system is Hh pathway (SMO). Description: SHH-Light2 reporter assay stimulated with SAG. The class given is cell-based. To be noted: for EC50: read-out: EC50 of SAG. (Reporter assays use an easily measured gene product as a stand-in for the process of interest.)
Series [5] relates to cytochrome P450 (CYP) 3A4. To be noted: cited from earlier work.
Series [6] relates to CYP2C9. To be noted: cited from earlier work.
Series [7] relates to CYP2C19. To be noted: cited from earlier work.
In series [8] the test system is drug-resistant SMO mutants (D477G, E522K, G457S, S392N, D388N, N223D, L225R). Type of series: cell-based, murine.
The subject of series [9] is SMO-G457S. Type of series: cell-based, murine.
Series [10] has as its system SMO accumulation in primary cilia. The class given is cell-based. Conditions: SHHN and posaconazole 7.5 μM; ~87% with SHHN and vehicle; p < 0.0001. Put shortly: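 NIH-3T3 cells were stimulated with SHHN conditioned medium together with 7.5 μM test compound or vehicle. Cells were immunostained for SMO (rabbit polyclonal, 1:750) and acetylated tubulin (mouse monoclonal, 1:1000), then detected with AlexaFluor 488 and 594 secondaries. Confocal images were scored for the percentage of primary cilia with SMO; mean ± S.D. of at least 7 fields.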

Series [11] has as its system BCC tumors. Description: Necrosis scoring of H&E sections of BCC tumors. To be noted: posaconazole treated vs vehicle control; p = 0.0028. The class given is in vivo, mice.
For series [12], the system named is Hh pathway (SMO). Description: SHH-Light2 reporter assay stimulated with 20. Type of series: cell-based.
A short description of series [13]: Plasma pharmacokinetic study, single oral dose. The class given is in vivo, Balb-c mice. Conditions: for AUC(0-t) / Cmax: Balb-c, mouse, plasma, po. An outline of the steps:
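Balb-c mice, given acidified drinking water (pH 2.5), received one oral gavage of test-compound oral suspension diluted in sterile water (30 or 60 mg/kg). Mice were killed at various times. Plasma was extracted with methanol/formic acid containing tolbutamide internal standard and analysed by LC-MS/MS (C18 column). Parameters came from noncompartmental analysis; 3 mice per time point, mean ± S.D.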

Series [14] concerns CYP 2C8. Conditions: cited from earlier work.
The test system of series [15] is Hh pathway in allografted BCC tumors. Description: Gli1 mRNA in allografted BCC tumors. Type of series: in vivo, mice. Conditions: 30 or 60 mg/kg twice per day by oral gavage for 5 days; p = 0.0224, p = 0.0033.
Series [16] has as its system CYP 2E1. Conditions: cited from earlier work.
Series [17] relates to CYP 1A2. Conditions: cited from earlier work.
Series [18] relates to CYP 2D6. To be noted: cited from earlier work.
The test system of series [19] is Hh pathway (Ptch-/- murine embryonic fibroblast cells). The class given is cell-based. To be noted: Mus musculus, read-out: IC50 of Hh pathway inhibition.
The subject of series [20] is murine Ptch+/-;p53-/- BCC allografts. The series can be described thus: Tumor growth of subcutaneous BCC allografts. Type of series: in vivo, mice. Conditions: 30 mg/kg or 60 mg/kg twice-daily, oral gavage; p < 0.005.
Series [21] concerns SMOA1 (SMO W539L) mutant. Type of series: cell-based. Conditions: Shh-Light2 SmoA1 cells.
The mark [22] stands for this setting: increasing concentrations of posaconazole.
Where [23] appears, read: higher than human values of ref 41.

Structures are written as SMILES. Read-outs that look alike come from different tables or passages of the source.

The AUC(0-t) is the area under the concentration-time curve up to a stated or last time point. Broadly, the Cmax is the maximum level reached in the sampled fluid or tissue. As a reminder, the EC50 is the concentration that produces a half-maximal response.

Consider `CC(C)CCC[C@@H](C)[C@H]1CC[C@H]2C3=CC[C@H]4C[C@@H](O)CC[C@]4(C)[C@H]3CC[C@]12C` [lathosterol], for which the “Induction of Hh pathway activation by sterol alone” value (“Induction of Hh pathway activation” for short) in series [1] is “insufficient to induce Hh pathway activation”.
In the case of `CC1=C2C[C@H]3[C@@H](CC=C4CC(=O)CC[C@@]43C)[C@@H]2CC[C@]12O[C@@H]1C[C@H](C)CN(CCNC(=O)CCCCCNC(=O)CCc3ccccc3)[C@H]1[C@H]2C` [KAAD-cyclopamine], the “Pathway inhibition as measured by Gli1 mRNA, single drug” value (shortened to “Pathway inhibition as measured”) in [2] is “significantly inhibited the pathway”. Further, the “Fluorescence of BODIPY-cyclopamine bound to SMO” value in series [3] (KAAD-cyclopamine 200 nM and 400 nM) is reported as “reduced the fluorescence of BD bound to SMO to baseline levels”. Also, the “Shift (increase) of the EC50 of SAG” value in series [4] (KAAD-cyclopamine 20 nM (1x IC50)) is listed as ~ 3.5 fold. The “Hh pathway inhibition by single drug at subtherapeutic dose” value (“Hh pathway inhibition by single drug” below) in [1] was “partially inhibited the Hh pathway”. In series [1] (read-out: IC50 of Hh pathway inhibition (given as 1x IC50), SHH-Light2 cells), the IC50 was 20 nM.
As to `CCC(C)n1ncn(-c2ccc(N3CCN(c4ccc(OCC5COC(Cn6cncn6)(c6ccc(Cl)cc6Cl)O5)cc4)CC3)cc2)c1=O` (stereo not drawn) [itraconazole], the CYP3A4 inhibition entry in series [5] is “strong inhibitors and substrates”. Further, the CYP2C9 inhibition result in [6] is “weaker inhibitors”. Besides, the CYP2C19 inhibition result in [7] is given as “weaker inhibitors”.
`C[C@@H](c1ncncc1F)[C@](O)(Cn1cncn1)c1ccc(F)cc1F` [voriconazole]: the IC50 in [1] (Shh Light2, read-out: No detectable inhibition of the Hh pathway up to) is > 40000 nM.
As to `Cc1c(C(=O)Nc2ccc(N3C[C@@H](C)O[C@@H](C)C3)nc2)cccc1-c1ccc(OC(F)(F)F)cc1` [sonidegib], the “Response of sonidegib-resistant SMO mutants” value in [8] (sonidegib 0.5 μM (~80x IC50)) was “resistant”. The “Response of SMO-G457S” value in [9] (sonidegib 0.05 μM) is given as “resistant”; in series [9] (sonidegib 0.5 μM), “inhibited”.
Consider `CC(C)CCC[C@@H](C)[C@H]1CC[C@H]2[C@@H]3CC=C4C[C@@H](O)CC[C@]4(C)[C@H]3CC[C@]12C` [cholesterol], for which the “Induction of Hh pathway activation” value in [1] is given as “insufficient to induce Hh pathway activation”.
`CC(O)C(C)n1ncn(-c2ccc(N3CCN(c4ccc(OCC5COC(Cn6cncn6)(c6ccc(Cl)cc6Cl)O5)cc4)CC3)cc2)c1=O` (stereo not drawn) [hydroxy-itraconazole]: the CYP3A4 inhibition entry in series [5] is “strong inhibitors and substrates”. In addition, the CYP2C9 inhibition entry in series [6] was “weaker inhibitors”. In addition, the CYP2C19 inhibition result in [7] is “weaker inhibitors”.
For `CC(C)=CCC[C@@H](C)[C@H]1CC[C@H]2[C@@H]3CC=C4C[C@@H](O)CC[C@]4(C)[C@H]3CC[C@]12C` [desmosterol], the “Induction of Hh pathway activation” value in series [1] is recorded as “insufficient to induce Hh pathway activation”.
Regarding `CS(=O)(=O)c1ccc(C(=O)Nc2ccc(Cl)c(-c3ccccn3)c2)c(Cl)c1` [vismodegib], the “Pathway inhibition as measured” value in series [2] is listed as “significantly inhibited the pathway”. Moreover, in series [8] (vismodegib 0.5 μM (~40x IC50)), the “Response of vismodegib-resistant SMO mutants (D477G, E522K)” value was “resistant”. The “Hh pathway inhibition by single drug” value in [1] is recorded as “partially inhibited the Hh pathway”.
`CC[C@@H]([C@H](C)O)n1ncn(-c2ccc(N3CCN(c4ccc(OC[C@@H]5CO[C@@](Cn6cncn6)(c6ccc(F)cc6F)C5)cc4)CC3)cc2)c1=O` [posaconazole]: the CYP3A4 inhibition result in series [5] is recorded as “inhibits”. In addition, the “Primary cilia with SMO accumulation” value in series [10] was ~ 16%. Also, the “Tumor necrosis (necrosis score 0-3)” value in series [11] is listed as “significant levels of necrosis”. Besides, the IC50 in [12] (Shh Light2, read-out: IC50 of pathway activation by 20(S)-hydroxycholesterol) was determined as 164 nM. In series [12] (setting [22]), the “Effect on maximal pathway activation of 20(S)-hydroxycholesterol” value is listed as “decreased maximal pathway activation” and the “Effect on the EC50 of 20(S)-hydroxycholesterol” value is given as “did not significantly alter the EC50 of the oxysterol”. For the same compound, in series [13] (30 mg/kg), the AUC(0-t) is 245 µg·h/mL and the Cmax amounted to 16100 ng/mL. In series [13] (60 mg/kg), this compound gave an AUC(0-t) of 288 µg·h/mL and a Cmax of 15900 ng/mL. Further, in series [13] (setting [23]), the “AUC0-24h, murine 30 mg/kg relative to human 800 mg single dose” value is recorded as ~ 5 x and the “Plasma Cmax, murine 30 mg/kg relative to human 800 mg single dose” value is on record as ~ 12 x. For the same compound, in series [14], the CYP2C8 inhibition result is “does not inhibit”. The “Hh pathway inhibition in tumors as measured by Gli1 mRNA” value in [15] was “significant inhibition of the Hh pathway”. The “Pathway inhibition as measured” value in series [2] is recorded as “significantly inhibited the pathway”. In addition, the “Fluorescence of BODIPY-cyclopamine bound to SMO” value in series [3] (increasing concentrations up to 10 μM) is on record as “did not significantly decrease the fluorescence”. The “Activity against drug-resistant SMO mutants, single drug” value in [8] (Smo-/- fibroblasts, SHHN CM) is “showed inhibitory activity against all of the tested drug-resistant SMO mutants”. In series [16], the CYP2E1 inhibition entry is on record as “does not inhibit”. In addition, in [4] (posaconazole 0 to 7.5 μM), the “Effect on maximal induction of pathway activation by SAG” value is “significantly decreased the maximal induction of pathway activation” and the “Effect on the EC50 of SAG” value is given as “did not significantly alter the EC50 of SAG”. Moreover, the CYP1A2 inhibition result in series [17] is given as “does not inhibit”. The CYP2D6 inhibition entry in series [18] is “does not inhibit”. In addition, the “Decrease of the IC50 of posaconazole by KAAD-cyclopamine” value in series [1] (increasing concentrations of KAAD-cyclopamine) is reported as ~ 2.5 fold. Moreover, the “Hh pathway inhibition by single drug” value in series [1] is on record as “partially inhibited the Hh pathway”. In [19], the IC50 was 986 nM. Besides, in [6], the CYP2C9 inhibition result was “does not inhibit”. Also, in series [20], the “Tumor growth compared to vehicle control” value is on record as “significantly suppressed tumor growth”. Also, in series [21], the “Inhibition of pathway activity” value is reported as “no inhibitory effect”.
For `CNC1CCC(N(Cc2cccc(-c3ccncc3)c2)C(=O)c2sc3ccccc3c2Cl)CC1` (stereo not drawn) [SAG], the figures for the EC50 in series [4] (0 nM KAAD-cyclopamine) and in series [4] (with 100 nM KAAD-cyclopamine) were 34 nM and 244 nM, respectively.
